Measurements reported in ChEMBL document CHEMBL1125296, “Structure-activity relationships associated with 3,4,5-triphenyl-1H-pyrazole-1-nonanoic acid, a nonprostanoid prostacyclin mimetic” (J Med Chem, 1992).
pIC50: −log10 of the molar value.

Key:
Homo sapiens = species on record: Homo sapiens; assay: Inhibition of ADP-induced human platelet aggregation; type: functional, organism-based
Outline: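 Human blood drawn into 1/10 volume 3.8% sodium citrate, spun 10 min at 140g for platelet-rich plasma; compound in DMSO added to PRP 3 min before ADP (5.86 μM); aggregation followed by Born aggregometry (Mustard modification) against vehicle controls; IC50 from dose-response curves.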

Prostacyclin receptor = Prostacyclin receptor (Homo sapiens, UniProt P43119); assay: IC50 value was evaluated by measuring the displacement of [3H]iloprost from Prostaglandin I2 receptor
Prostacyclin receptor, sequence (P43119 whole entry): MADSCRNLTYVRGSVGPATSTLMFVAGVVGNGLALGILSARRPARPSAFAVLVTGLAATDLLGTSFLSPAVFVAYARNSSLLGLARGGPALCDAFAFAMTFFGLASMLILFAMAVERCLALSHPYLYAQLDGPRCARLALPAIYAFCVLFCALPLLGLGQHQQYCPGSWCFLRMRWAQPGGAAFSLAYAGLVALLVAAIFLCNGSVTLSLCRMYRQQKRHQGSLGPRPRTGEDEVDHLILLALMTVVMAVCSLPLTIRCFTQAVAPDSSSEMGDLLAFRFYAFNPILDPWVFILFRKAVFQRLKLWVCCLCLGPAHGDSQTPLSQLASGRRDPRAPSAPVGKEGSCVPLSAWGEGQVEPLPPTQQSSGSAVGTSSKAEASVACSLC
Outline: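 Platelet plasma membranes (200 μg) incubated with 5 nM [3H]iloprost in 10 mM MgCl2, 1 mM EGTA, 50 mM Tris/HCl pH 7.4 at 0-4 °C for 90-120 min; diluted with ice-cold Tris buffer, rapidly filtered on GF/C, washed four times, bound radioactivity counted by scintillation; IC50 for displacement.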

SMILES	pIC50 (Homo sapiens)	pIC50 (Prostacyclin receptor)
O=C(O)CCCCCCCCn1cc(-c2ccccc2)c(-c2ccccc2)n1	5.35	6.46
O=C(O)CCCCCCCCn1nc(-c2ccccc2)c(-c2ccccc2)c1-c1ccccc1	6.40	6.80
NC(=O)CCCCCCCCn1nc(-c2ccccc2)c(-c2ccccc2)c1-c1ccccc1	4.48	
CS(=O)(=O)NC(=O)CCCCCCCCn1nc(-c2ccccc2)c(-c2ccccc2)c1-c1ccccc1	5.23	
c1ccc(-c2nn(CCCCCCCCc3nnn[nH]3)c(-c3ccccc3)c2-c2ccccc2)cc1	5.98	
O=C(O)CCCCCCn1ncc(-c2ccccc2)c1-c1ccccc1	< 4.04	
O=C(O)CCCCCCCCn1ncc(-c2ccccc2)c1-c1ccccc1	5.24	6.15
O=C(O)COCCCCCCn1nc(-c2ccccc2)c(-c2ccccc2)c1-c1ccccc1	6.36	
CC(C)(C)OC(=O)COCCCCCCn1nc(-c2ccccc2)c(-c2ccccc2)c1-c1ccccc1	< 4.21	
O=C(O)CS(=O)(=O)CCCCCCn1nc(-c2ccccc2)c(-c2ccccc2)c1-c1ccccc1	4.66	
O=C(O)CCCCCCCCn1cc(-c2ccccc2)cn1	< 3.98	< 5.00
CNC(=O)CCCCCCCCn1nc(-c2ccccc2)c(-c2ccccc2)c1-c1ccccc1	< 4.17	
O=C(O)CCCCCCCCCn1nc(-c2ccccc2)c(-c2ccccc2)c1-c1ccccc1	5.26	
O=C(O)CCCCCCCCn1nc(-c2ccccc2)cc1-c1ccccc1	< 4.18	< 5.00
O=C(O)CCCCCCCCCn1ncc(-c2ccccc2)c1-c1ccccc1	< 4.09	
O=C(O)CCCCCCCCCCn1nc(-c2ccccc2)c(-c2ccccc2)c1-c1ccccc1	4.73	
O=C(O)CCCCCCCn1nc(-c2ccccc2)c(-c2ccccc2)c1-c1ccccc1	5.47	
O=C(O)CSCCCCCCn1nc(-c2ccccc2)c(-c2ccccc2)c1-c1ccccc1	6.06	
O=C(O)CCCCCCCCCn1cc(-c2ccccc2)c(-c2ccccc2)n1	< 4.09	
O=C(O)C[S+]([O-])CCCCCCn1nc(-c2ccccc2)c(-c2ccccc2)c1-c1ccccc1 (stereo not given)	5.19	
CCc1c(-c2ccccc2)nn(CCCCCCCCC(=O)O)c1-c1ccccc1	< 4.10	
O=C(O)CCCCCCn1cc(-c2ccccc2)c(-c2ccccc2)n1	< 4.04	
O=C(O)CCCCCCn1nc(-c2ccccc2)c(-c2ccccc2)c1-c1ccccc1	4.65	
O=C(O)CCCCCn1nc(-c2ccccc2)c(-c2ccccc2)c1-c1ccccc1	< 4.11	
O=C(O)CCCCCCCCn1nc(-c2ccccc2)c(Cc2ccccc2)c1-c1ccccc1	< 4.17	
COC(=O)CCCCCCCCn1nc(-c2ccccc2)c(-c2ccccc2)c1-c1ccccc1	5.37	
O=C(O)CCCCCCCn1cc(-c2ccccc2)c(-c2ccccc2)n1	< 4.07	
O=C(O)CCCCCCCn1ncc(-c2ccccc2)c1-c1ccccc1	5.82	6.80
N#CCCCCCCCCn1nc(-c2ccccc2)c(-c2ccccc2)c1-c1ccccc1	< 4.14	
